Screening results deposited in PubChem BioAssay by several laboratories.
PAD4 inh: human PAD4 inhibitors, primary screen, biochemical, fluorescence polarization, 1536-well format. recombinant PAD4, RCA probe fluorescence polarization. inhibition, % at 6.36 µM. 0.41% of 330,000 active. AID 485272, 2010;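 active = percent inhibition above a cutoff equal to the mean of all tested compounds plus 3 SD, cut at about 15% in these data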;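 note: 0% = PAD4 with RCA probe and DMSO and 100% = probe without PAD4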
GSTO1 counter: inhibitors of recombinant GSTO1, primary screen, counter-screen for RBBP9 inhibitor project, biochemical, fluorescence polarization; Glutathione S-transferase omega-1 (Homo sapiens), P78417; inhibition, % at 5.96 µM; activity-based probe fluorescence polarization; 1.1% of 300,000 active;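 active = inhibition above the campaign mean inhibition plus 3 SD, cut at about 35% in these data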;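 note: 0% = GSTO1-1 with DMSO and 100% = wells lacking GSTO1-1 enzyme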
Apaf-1 inh: inhibitors of human Apaf-1 apoptosome, primary screen, biochemical, DEVD-Rh110 fluorescence, uHTS | reconstituted apoptosome caspase-3 activity | Apoptotic protease-activating factor 1 (Homo sapiens), O14727 | inhibition, % at 20 µM | 0.71% of 330,000 active; active = inhibition of at least 40% at 20 µM;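 note: plate controls were DMSO wells for no effect and DEVD-CHO caspase inhibitor wells for full effect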
Target sequence (O14727 whole entry, looked up): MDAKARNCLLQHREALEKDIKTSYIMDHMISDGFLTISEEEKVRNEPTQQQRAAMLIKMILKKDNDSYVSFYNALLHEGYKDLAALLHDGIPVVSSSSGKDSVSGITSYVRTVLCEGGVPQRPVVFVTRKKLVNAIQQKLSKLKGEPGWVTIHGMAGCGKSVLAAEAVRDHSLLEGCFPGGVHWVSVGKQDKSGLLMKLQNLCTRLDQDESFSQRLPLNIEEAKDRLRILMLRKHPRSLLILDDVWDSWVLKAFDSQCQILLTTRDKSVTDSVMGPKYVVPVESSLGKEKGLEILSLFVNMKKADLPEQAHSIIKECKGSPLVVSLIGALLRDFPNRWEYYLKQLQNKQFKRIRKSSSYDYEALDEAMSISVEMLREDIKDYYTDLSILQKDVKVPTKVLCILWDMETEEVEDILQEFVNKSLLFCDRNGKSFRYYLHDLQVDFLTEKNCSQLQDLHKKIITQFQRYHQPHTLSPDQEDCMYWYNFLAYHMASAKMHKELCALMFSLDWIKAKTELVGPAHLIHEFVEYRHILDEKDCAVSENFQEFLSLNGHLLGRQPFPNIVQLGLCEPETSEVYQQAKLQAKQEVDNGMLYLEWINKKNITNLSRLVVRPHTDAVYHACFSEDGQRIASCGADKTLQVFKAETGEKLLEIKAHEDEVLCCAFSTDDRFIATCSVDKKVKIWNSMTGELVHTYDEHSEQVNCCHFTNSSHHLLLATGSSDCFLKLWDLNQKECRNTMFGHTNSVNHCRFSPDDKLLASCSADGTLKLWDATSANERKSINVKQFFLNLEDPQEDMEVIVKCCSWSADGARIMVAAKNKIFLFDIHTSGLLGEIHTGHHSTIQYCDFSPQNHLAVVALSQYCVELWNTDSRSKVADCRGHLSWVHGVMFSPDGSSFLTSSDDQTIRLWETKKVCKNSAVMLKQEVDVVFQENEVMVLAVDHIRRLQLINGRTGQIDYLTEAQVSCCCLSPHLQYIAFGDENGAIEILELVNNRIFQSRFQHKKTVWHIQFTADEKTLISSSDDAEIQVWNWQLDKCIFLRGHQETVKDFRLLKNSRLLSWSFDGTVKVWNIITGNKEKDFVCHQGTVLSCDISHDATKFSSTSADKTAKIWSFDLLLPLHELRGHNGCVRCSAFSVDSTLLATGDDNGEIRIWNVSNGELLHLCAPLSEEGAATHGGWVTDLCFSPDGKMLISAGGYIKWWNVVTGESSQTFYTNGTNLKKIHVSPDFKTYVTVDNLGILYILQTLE
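System – cell-free apoptosome with Apaf-1, procaspase-3 and caspase-9 · Buffer or medium – pH 7.5 Hepes buffer with CHAPS, BSA, DTT · Also added – cytochrome c with DEVD-Rh110 · Times – 30 min compound preincubation, 50 min activation, room temperature · Technique – Rh110 fluorescence intensity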
CTSL1 counter: Fasciola hepatica cathepsin L1 inhibitors, primary screen, counter-screen for PFM18AAP inhibitor project, biochemical, QFRET, fluorogenic peptide substrate | recombinant F. hepatica cathepsin L1, Z-Leu-Arg-MCA fluorescence | inhibition, % at 5.96 µM | 0.49% of 300,000 active;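 active = inhibition above the mean of all tested compounds plus 3 SD, set per screening campaign, cut at about 17% in these data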;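 note: 0% = plate median of test compound wells and 100% = 1 µM Z-Phe-Ala-diazomethylketone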
TDP2 inh: human TDP2 enzyme inhibitors, primary screen, biochemical, epi absorbance, recombinant enzyme. Tyrosyl-DNA phosphodiesterase 2 (Homo sapiens), O95551. T5PNP hydrolysis, p-nitrophenol absorbance 415 nm. inhibition, % at 12.8 µM. 0.34% of 370,000 active. AID 720702, 2013;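 active = inhibition above the mean of all tested compounds plus 3 SD, set per campaign, cut at about 25% in these data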;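 note: 0% = DMSO with enzyme and 100% = buffer with substrate but no TDP2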
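System – recombinant human TDP2 · Quantity – TDP2 enzyme at 120 nM final · Doses – single concentration, 12.8 µM nominal, with 1% DMSO · Incubation – 2 h at 37 °C · Measured by – epi absorbance of p-nitrophenol freed from T5PNP by hydrolysis · Read-out – % inhibition relative to enzyme-containing and enzyme-free wells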
Active calls of the source: *; . = not tested or not shown. This is a sample that favours compounds with a hit; in the whole collection about 1.8% have one here.

SMILES	PAD4 inh	GSTO1 counter	Apaf-1 inh	CTSL1 counter	TDP2 inh
Cc1ccsc1C(=O)Nc1cccc(-n2cnnn2)c1	0	-2	8	19*	1
O=C(Nc1nc(=O)c2ccccc2s1)c1ccc(Cl)cc1	1	-5	-28	3	-3
CC1=CC(=O)C(C(C)C)=C/C1=N/OS(=O)(=O)c1ccccc1	-3	7	-14	17*	-14
O=C(NC1CCCC1)C(c1ccc(F)cc1)N(Cc1ccc(F)cc1)C(=O)CCl (stereo not given)	2	19	0	51*	5
COC(=O)[C@]12C[C@H](CC(=O)N3CCN(C(=O)C4CC4)CC3)C(=O)N(Cc3ccccc3)C1=C[C@H](COCc1ccccc1)O[C@@H]2C	.	.	.	.	-4
CCOC(=O)C1CCCN(C(=O)c2cccc(S(=O)(=O)NCc3ccccc3)c2)C1 (stereo not given)	.	.	.	.	7
Oc1ccc(C=Nc2ccc(N3CCOCC3)cc2)c(O)c1	12	19	-2	4	12
COc1ccccc1C(C)NS(=O)(=O)c1cccs1 (stereo not given)	97*	-3	5	2	.
CCC1CCc2sc(C(=O)OCC(=O)N(CCOC)c3c(N)n(Cc4ccccc4)c(=O)[nH]c3=O)cc2C1 (stereo not given)	1	-6	28	0	0
Cc1ccc(C(=O)N/C(=C\c2ccc(-c3ccccc3[N+](=O)[O-])o2)C(=O)NCCCN2CCOCC2)cc1	-11	36*	65*	3	10
O=C(Cc1cc(=O)[nH][nH]1)N/N=C/c1ccccc1Cl	-13	33	77*	-3	-2
O=S1(=O)c2ccc(Br)cc2OC[C@H](c2ccccc2)N1Cc1ccccc1	.	.	.	.	-10
COC(C[C@H]1O[C@H]1[C@H](O)[C@H](C)OCc1ccccc1)OC	.	.	2	.	-1
O=C(NCc1cccc(C(F)(F)F)c1)O[C@H]1CC[C@@]23CCCN2C(=O)CCC[C@H]3C1	.	.	.	.	0
C[C@H]1COC2=C1C(=O)C(=O)c1c2ccc2c1CCCC2(C)C	-10	68*	.	14	.
COc1ccc(C(=O)Nc2cc(C(=O)c3ccccc3)c(C)oc2=O)cc1	0	-3	5	18*	6
C#CCOCCOCCOCCNc1nc(N2CCN(C(=O)CCCCCCCCCCNC(=O)[C@@H](CCSC)n3cc(CCO)nn3)CC2)nc(N2CCN(C(=O)CCCCCCCCCCNC(=O)[C@H]([C@@H](C)CC)n3cc(CCCCN=C(N)N)nn3)CC2)n1	-16	-10	64*	6	.
CCCCc1cc(=O)oc2cc(OCC(=O)N3CCC(C(=O)O)(c4ccccc4)CC3)ccc12	-5	-11	3	20*	-1
COc1ccc(OCc2cc(-c3ccc(Cl)cc3)no2)cc1	5	-6	7	1	7
Cc1ccc(SCc2[nH]nc3c2C(c2ccco2)C(C#N)=C(N)O3)cc1 (stereo not given)	-9	37*	-1	-1	5
CCO/C=C1/C(=O)N(Cc2ccccc2)C(=O)c2ccccc21	-18	16	62*	7	18
Cc1ccc(S(=O)(=O)N2CC[C@@]3(Cc4ccccc4)Cc4ccccc4C[C@@H]23)cc1	.	.	.	.	-2
CN(C)c1ccc(N(C)C)c(C(O)(c2ccccc2)c2ccccc2)c1	.	.	.	.	3
CC1=CC(C)(C)Nc2ccc(OC(=O)CN3C(=O)c4cccc5cccc(c45)C3=O)cc21	-12	37*	.	-4	-2
CCOC(=O)/C=C(\C)Sc1cc(=O)oc2ccccc12	4	-15	10	-3	5
SMILES	PAD4 inh	GSTO1 counter	Apaf-1 inh	CTSL1 counter	TDP2 inh
COc1ccccc1NC(=S)N(CCc1ccc(OC)c(OC)c1)Cc1ccccn1	4	9	7	18*	-12
Cc1cccc(N2C(=O)C(Cl)=C(N3CCOCC3)C2=O)c1	-3	10	1	28*	9
CC(C)CNC(=O)OCc1cn(Cc2ccccc2F)nn1	.	.	.	.	-1
Cc1cc(C)nc(NC(=S)N2CCN(c3ncc(C(F)(F)F)cc3Cl)CC2)c1	.	.	.	.	0
COC(=O)C1=C(C)N(C)C(=S)N(C)C1c1ccc(OC)cc1 (stereo not given)	-2	1	-6	17*	-6
S=c1[nH]nc2ccc3ccccc3n12	.	.	.	.	-1
CCCCNc1c(-c2ccc(OC)c(SC(C)CC)c2)nc2cnccn12 (stereo not given)	.	.	.	.	-1
CC(/C=C/C1(O)C(C)CC(O)CC1(C)C)OC1OC(CO)C(O)C(O)C1O (stereo not given)	-1	9	-7	55*	-4
CN(Cc1ccco1)C(=O)c1cccc2c1C(=O)N(Cc1cccnc1)C2	.	.	.	.	-2
O=C(CC1SC(=Nc2ccc(O)cc2)NC1=O)Nc1ccccc1 (stereo not given)	-3	3	-16	-2	.
COc1ccc(S[C@]2(C(=O)N3CCCC3)CC(=O)N(C(=O)Nc3ccc(C)c(Cl)c3)[C@@H]2c2ccc(OC)cc2)cc1	.	.	.	.	-1
Cn1cnnc1Sc1nc([N+](=O)[O-])nn1C	3	5	1	-8	-2
O=C1c2ccccc2C(=O)N1CSc1nnnn1-c1ccccc1	0	37*	-4	-2	-7
CC(CC(=O)O)Nc1ccccc1O (stereo not given)	-5	48*	4	-5	7
Cc1cc(C)n(-c2ncc3c(n2)N(CCO)CCOC3=O)n1	1	7	-8	-2	8
Cc1nn(-c2ccccc2)c2c1C(c1ccc(F)cc1F)C(C#N)=C(N)O2 (stereo not given)	6	27	5	-1	62*
COc1ccc(CN2[C@@H](CC(C)=O)c3cc(C(F)(F)F)ccc3S2(=O)=O)cc1	0	0	10	17*	3
CCn1c(SCC(=O)c2ccc3c(c2)OCCO3)nnc1-c1ccco1	3	9	0	17*	12
CC[C@@H](CCC1CCCCC1)CN(c1ccccc1)S(C)(=O)=O	.	.	.	.	6
COc1ccccc1Nc1ccc(N)cc1	-1	35*	22	-1	7
N/C(CCS(=O)(=O)c1ccc(Cl)cc1)=N\OC(=O)c1ccccc1Cl	0	-3	-6	25*	-2
O=C1Nc2ccc(Cl)cc2/C1=C/C1CC=CCC1 (stereo not given)	11	6	27	47*	-8
Cc1ccccc1CN1C(=O)c2ccccc2C1c1nnnn1Cc1ccccc1 (stereo not given)	.	.	.	.	-6
CC(=O)Nc1cc(OC(C)=O)c2nonc2c1OC(C)=O	83*	89*	98*	110*	98*
COc1ccc(CNc2ccc(N3CCN(C(C)=O)CC3)cc2)cc1OC	.	.	.	.	-8
CCOc1cc(N2CCOCC2)c(OCC)cc1NC(=O)COC(=O)c1cc(C)cc(C)c1	1	17	22	50*	12
O=[N+]([O-])c1ccc(O)c(/C=N/Nc2ccccn2)c1	-1	-15	.	5	-8
COc1ccccc1C(=O)Nc1nnn(C)n1	-2	6	2	-1	6
